Source: PubChem BioAssay (several laboratories)
Myeloid diff MLP: induction of myeloid progenitor differentiation, primary screen, cell-based, flow cytometry, MLPCN library. ER-HoxA9 myeloid progenitors, lysozyme-GFP differentiation. hit rate 1% among 360,000. calls only at 10 µM. AID 624256, 2012;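 active means normalized GFP-positive differentiation at or above the plate's own cutoff, the solvent-only control mean plus 3 SD; inconclusive means no clear call, values can overlap the other calls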;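 further: cells exposed to compound for four days before flow analysis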
SKN-1 block: suppressors of acrylamide-induced Pgst-4::GFP reporter in worms, primary screen, SKN-1 inhibitor project, whole organism, uHTS, GFP/RFP fluorescence ratio, strain VP596; AID 624304, 2012; C. elegans VP596 Pgst-4::GFP/RFP ratio, 24 h; hit rate 0.49% among 360,000; inhibition, % at 21.8 µM;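 active means interference check ratio from 0.5 to 1.5 plus GFP to RFP signal ratio inhibition reaching or exceeding a fixed threshold, cut at about 30% in these data, passing the limit was not always enough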
GRK2 inh: compounds blocking aptamer binding on GRK2 – biochemical, human GRK2, bead flow cytometry, HTS, primary screen; Beta-adrenergic receptor kinase 1 (Homo sapiens), P25098; FAM-aptamer displacement from GRK2; inhibition of aptamer binding, % at 10 µM; hit rate 0.59% among 330,000; AID 488847, 2010;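 active means inhibition of aptamer binding above 40%, roughly 3 SD of noise, on plates passing a quality check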;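 further: median bead fluorescence of bound FAM aptamer so fluorescent compounds give negative values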
T cell HTS: modulators of CD8 T cell-vesicle binding, primary screen, mouse 2C CD8+ T cells, flow cytometry. 2C CD8+ T cell-vesicle binding; active compounds read low. hit rate 0.068% among 330,000. AID 2052, 2009. response (vesicle binding), % at 7 µM;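 active means response, share of CD8 T cells binding vesicles, and their 90th percentile fluorescence all below set limits, cut at about 80% in these data, passing the limit was not always enough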;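 further: values below 100% mean blocked vesicle binding to the CD8+ T cells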
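incubation = binding step 1.5 h, 37 °C, antibody labelling 20 min, ice | test system = 2C mouse CD8+ T cells | read-out basis = percent CD8+ FL2 mean versus row control | controls = Peptide-free naked vesicles (low) and QL9 vesicles with 0.7% DMSO vehicle (high) | detection = flow cytometry of vesicle-bound cells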
Rce1 inhib: yeast Rce1p protease inhibitors, primary screen, biochemical, fluorescence, cell-free homogeneous | CAAX prenyl protease 2 (Saccharomyces cerevisiae (strain ATCC 204508 / S288c)), Q03530 | yeast membranes, quenched prenylated peptide cleavage fluorescence | calls only | hit rate 0.27% among 290,000 | AID 2563, 2010;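 active means fall in fluorescence gain of 50% or more versus controls, with final raw signal at or below 3038400; inconclusive means same 50% fall but final raw signal above 3038400; inactive means fall in fluorescence gain under 50%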;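 further: plate controls were neutral control wells for no effect and wells lacking membranes for full effect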
Target sequence (Q03530 whole entry, looked up): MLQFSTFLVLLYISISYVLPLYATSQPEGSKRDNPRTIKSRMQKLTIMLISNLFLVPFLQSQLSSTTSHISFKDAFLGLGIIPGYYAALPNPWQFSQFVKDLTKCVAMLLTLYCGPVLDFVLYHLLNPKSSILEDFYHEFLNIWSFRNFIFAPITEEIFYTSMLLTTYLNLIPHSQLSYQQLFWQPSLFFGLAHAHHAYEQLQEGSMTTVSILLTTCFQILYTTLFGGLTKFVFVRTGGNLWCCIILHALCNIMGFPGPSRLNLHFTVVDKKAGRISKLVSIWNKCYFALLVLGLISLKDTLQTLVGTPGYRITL
Rin1 Abl inh: inhibitors of Rin1-Abl protein binding, primary screen, biochemical, TR-FRET | Tyrosine-protein kinase ABL1 (Homo sapiens) + Ras and Rab interactor 1 (Homo sapiens), … | inhibition, % at 7.35 µM | hit rate 0.4% among 360,000 | AID 588664, 2011; in the data active means inhibition above about 5%, passing the limit was not always enough
The depositor's hits bear a star; i = inactive; u = inconclusive; x = no result given; + = active, no number. In the library only some 2.6% were active in any assay of this set; here they are far more common.

SMILES | Myeloid diff MLP | SKN-1 block | GRK2 inh | T cell HTS | Rce1 inhib | Rin1 Abl inh
COc1ccc(CNC(=O)c2sc(=O)n(Cc3cc(C(C)=O)ccc3OC)c2C)cc1 | i | 3.9 | x | x | x | 0.2
C[C@]12c3[nH]c4ccccc4c3CCN1C(=O)C(CC(=O)NCCc1ccccn1)C[C@@H]2C(=O)N1CCOCC1 (some centres undefined) | i | -2.4 | 81.0* | 173.0 | x | -2.1
NC(Cc1ccccc1)c1csc(NC(=O)Nc2ccccc2Oc2ccccc2)n1 (centres undefined) | + | 2.7 | x | x | x | 1.7
FC(F)(F)c1cccc(OCc2nnc3n2CCC3)c1 | i | -1.6 | 2.0 | 250.4 | i | -3.7
Nc1ccc2cc3ccccc3cc2c1 | + | 25.8 | x | x | x | -1.1
CCC(C)C(=O)Nc1nnc(CCc2ccccc2)s1 (centres undefined) | i | -0.9 | 1.0 | 202.1 | i | 1.9
CC(=O)c1ccc(C(=O)N2CCCC(CCC(=O)N(C)CCc3ccccn3)C2)s1 (centres undefined) | + | -6.2 | 0.0 | 264.7 | i | 0.4
CC(C)(C)c1nc(CN2CCOCC2)ccc1O | i | -5.8 | 0.0 | i | i | -1.2
O=C(Nc1ccccc1N1CCCCC1)C1=COCCO1 | i | 14.9 | 0.0 | 804.1 | x | 0.7
Cc1ccc(-n2cc3c(-c4cccc(Br)c4)nnc(C)c3n2)cc1 | + | 74.6 | 0.0 | 381.0 | i | 0.9
COc1ccccc1NC(=O)Nc1nc(C(N)Cc2ccc(C(F)(F)F)cc2)cs1 (centres undefined) | i | 10.9 | x | x | x | 1.3
O=C1NC[C@H](CCCCN2C[C@H](Cc3ccc(O)cc3)N(CC3CCCCC3)C(=O)C2=O)N(CC2CCCCC2)C1=O | i | 5.2 | x | x | x | x
Cc1cc([N+](=O)[O-])ccc1NCc1ccccc1 | i | 36.9* | 1.0 | 409.1 | i | 4.1
COc1ccc2oc(C(=O)OCC(=O)c3ccc4c(c3)OCCO4)c(C)c2c1 | + | -9.2 | 0.0 | 890.7 | i | -0.5
CCOC(=O)C(=O)NC1CC=CCC1c1ccc2c(c1)OCO2 (centres undefined) | i | 11.1 | x | x | x | 5.2
O=C(Oc1cccc2cccnc12)c1ccco1 | i | -8.9 | 2.0 | 168.0 | x | 0.5
O=C(c1ccc(CNS(=O)(=O)c2cccc(Cl)c2)cc1)N1CCCCC1 | i | -8.7 | 1.0 | 333.5 | i | 1.1
CC(=O)c1ccc(OCC(=O)NC2CCCN(Cc3ccccc3F)C2)cc1 (centres undefined) | + | 12.7 | x | x | i | 4.6
O=C(Nc1cc(S(=O)(=O)N2CCOCC2)ccc1N1CCCC1)c1cnccn1 | i | -5.0 | 0.0 | 222.2 | + | 0.0
c1ccc(Cn2nnc3c(NCCN4CCOCC4)ncnc32)cc1 | i | 43.8* | 5.0 | 315.1 | i | -1.7
O=C(c1coc(=O)c(Br)c1)N1CCOCC1 | i | -5.6 | x | x | i | 2.1
Cc1cccc(NC(=O)c2cccc(C(=O)Nc3cccc(C)n3)c2)n1 | i | 3.4 | 0.0 | 280.8 | i | 1.4
Nc1nonc1-n1nnc(C(=O)N/N=C/c2ccoc2)c1CSc1ccccc1 | i | 13.2 | 0.0 | 340.5 | + | 1.7
COC(=O)c1ccccc1NC(=O)C1CCCO1 (centres undefined) | + | 6.0 | 0.0 | 387.1 | i | 0.4
O=C1C(N2CCOCC2)=Cc2cccc3cccc1c23 | i | 45.9 | x | x | x | -5.6
